Data on nine compounds can be found in ChEMBL document CHEMBL4680377, “Discovery of a Novel Series of Pyridone-Based EP3 Antagonists for the Treatment of Type 2 Diabetes” (ACS Med Chem Lett, 2021).

For series [1], the target named is T1, Prostaglandin E2 receptor EP3 subtype (Homo sapiens, UniProt P43115).
T1 sequence (P43115 whole entry): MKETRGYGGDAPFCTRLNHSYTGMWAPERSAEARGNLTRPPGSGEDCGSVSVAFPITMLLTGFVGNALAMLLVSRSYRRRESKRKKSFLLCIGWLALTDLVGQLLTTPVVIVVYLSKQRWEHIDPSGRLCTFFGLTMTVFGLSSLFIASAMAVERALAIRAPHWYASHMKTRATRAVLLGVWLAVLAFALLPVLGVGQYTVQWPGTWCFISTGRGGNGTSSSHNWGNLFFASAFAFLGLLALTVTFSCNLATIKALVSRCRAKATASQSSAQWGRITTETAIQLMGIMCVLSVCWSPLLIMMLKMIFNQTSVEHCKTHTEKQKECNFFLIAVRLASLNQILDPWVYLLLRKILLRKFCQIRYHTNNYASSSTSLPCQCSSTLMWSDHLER
The series is described as follows: Displacement of [3H]-PGE2 from human EP3 expressed in Chem-1 cell membranes incubated for 2 hrs by TopCount scintillation plate reader analysis. The arrangement: species or system Membrane. (In general: Displacement assays read how much labelled ligand stays bound in the presence of the test substance.)

Series [2] deals with T1, Prostaglandin E2 receptor EP3 subtype. The series is described as follows: Antagonist activity at human EP3 expressed in CHO cells assessed as suppression of sulprostone-induced inhibition of forskolin induced cAMP production measured after 30 mins by HTR-FRET assay. The series is classed as functional, cell-based. (Cyclic AMP is a second messenger, typically raised through Gs and lowered through Gi signalling.)

A short description of series [3]: Metabolic stability in human liver microsomes assessed as intrinsic clearance half life. The series is classed as ADME, Microsome. Background: Liver microsomes are vesicles of endoplasmic reticulum, rich in cytochrome P450 enzymes.
The nature of series [4]: Metabolic stability in rat liver microsomes assessed as intrinsic clearance half life. The series is classed as ADME, Microsome.
Series [5] is described as follows: Kinetic solubility of compound in PBS buffer. The series is classed as physicochemical. The conditions noted are these: read-out: Kinetic_solubility.
Series [6] can be described thus: Kinetic solubility of compound at pH 2. The series is classed as physicochemical. The settings on record: buffer, read-out: Kinetic_solubility.
A short description of series [7]: Apparent permeability across apical to basolateral side in dog MDCK cells. The series is classed as ADME, cell-based, Canis lupus familiaris.
Series [8] is described as follows: Clearance in Sprague-Dawley rat at 2 mg/kg, iv measured up to 24 hrs by LC-MS/MS analysis. The series is classed as ADME, organism-based. The conditions noted are these: in vivo. In a few lines:
(§1)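 Sprague-Dawley rats, n = 3 per route, sampled over 24 h. Full PK: iv 2 mg/kg in 20% HPbCD with po 10 mg/kg given either in 0.5% HPMC or in 20% HPbCD, depending on study. Fast PK: po only, 10 mg/kg in 0.5% HPMC.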

Series [9] is described as follows: Volume of distribution at steady state in Sprague-Dawley rat at 2 mg/kg, iv measured up to 24 hrs by LC-MS/MS analysis. The series is classed as ADME, organism-based. The settings on record: in vivo, read-out: Vdss. The method, boiled down: as §1
The nature of series [10]: Half life in Sprague-Dawley rat at 10 mg/kg, po measured up to 24 hrs by LC-MS/MS analysis. The conditions noted are these: in vivo. The series is classed as ADME, organism-based. The method, boiled down:
as §1

The nature of series [11]: Cmax in Sprague-Dawley rat at 10 mg/kg, po measured up to 24 hrs by LC-MS/MS analysis. The series is classed as ADME, organism-based. Further details: route oral, dose 10 mg/kg, time <=24. The settings on record: in vivo. The method, boiled down:
as §1

The nature of series [12]: Oral bioavailability in Sprague-Dawley rat at 10 mg/kg measured up to 24 hrs by LC-MS/MS analysis. The series is classed as ADME, organism-based. The conditions noted are these: in vivo. The method, boiled down: as §1
Series [13] is described as follows: AUClast in Sprague-Dawley rat at 10 mg/kg, po measured up to 24 hrs by LC-MS/MS analysis. The series is classed as ADME, organism-based. Further details: route oral, dose 10 mg/kg, time <=24. The conditions noted are these: in vivo. The method, boiled down: as §1
The nature of series [14]: Plasma protein binding in human. The series is classed as ADME, cell-free. The conditions noted are these: read-out: PPB (converted).
A short description of series [15]: Plasma protein binding in rat. The series is classed as ADME, cell-free. The conditions noted are these: read-out: PPB (converted).
Series [16] concerns the target T2, Prostaglandin E2 receptor EP3 subtype (Rattus norvegicus, UniProt P34980).
T2 sequence (P34980 whole entry): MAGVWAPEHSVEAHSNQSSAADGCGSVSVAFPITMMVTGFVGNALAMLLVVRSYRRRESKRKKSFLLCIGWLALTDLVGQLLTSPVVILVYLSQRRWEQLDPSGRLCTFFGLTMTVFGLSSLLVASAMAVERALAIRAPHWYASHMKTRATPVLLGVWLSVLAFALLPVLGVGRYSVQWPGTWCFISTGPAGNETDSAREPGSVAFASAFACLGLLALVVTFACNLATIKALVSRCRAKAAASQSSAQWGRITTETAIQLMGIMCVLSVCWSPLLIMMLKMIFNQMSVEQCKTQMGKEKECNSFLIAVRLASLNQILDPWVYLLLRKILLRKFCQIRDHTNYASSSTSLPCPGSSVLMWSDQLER
The series is described as follows: Binding affinity to rat EP3.

Converted amounts (≈) assume the structure as drawn.

The Ki is the dissociation constant of the complex between target and ligand, obtained from inhibition or displacement. The low end stands for tighter binding, the high end for weaker binding. A word on the IC50: it is the midpoint of a concentration-inhibition curve. A word on the half-life: it is how long it takes for the measured level to halve. What is called Papp A→B is the apparent permeability from the apical to the basolateral side of a cell layer. Consider `CC(C)/C(=C1\C(=O)NC(=O)N1C)c1ccc(-c2ccc3cccc(F)c3c2)[nH]c1=O`, for which affinity in series [1] was put at a Ki of 85 nM. Further, the IC50 in [2] was 350 nM. For the same compound, the half-life in series [3] and in series [4] was over 180 min each time. Besides, the values for the solubility kinetic in series [5] and in series [6] were 22.5 µM (≈ 9.12 µg/mL) and 11.1 µM (≈ 4.5 µg/mL), respectively. For the same compound, in series [7], the apparent permeability from apical to basolateral (Papp A→B) was 6.85 ×10⁻⁶ cm/s.

The term clearance denotes a measure of how efficiently the substance is removed, as volume per time. A high value points to efficient removal. The Cmax is the highest concentration seen after dosing. By AUC(0-t) is commonly meant the area under the concentration-time curve up to a stated or last time point. Read a high AUC(0-t) as high exposure. In series [1], `C/C(=C1/OC(=O)NC1=O)C(c1ccc(-c2ccc3cccc(F)c3c2)[nH]c1=O)C(C)C` (stereo not drawn) came in with a Ki of 17 nM. Also, the IC50 in series [2] stood at 39 nM. Also, the half-life in series [3] is over 180 min; in [4], over 180 min; in series [10] it was 240 min. In addition, the figures for the solubility kinetic in series [5] and in series [6] were 17.2 µM (≈ 7.23 µg/mL) and 12.7 µM (≈ 5.34 µg/mL), respectively. The compound also came in with a clearance in series [8] of 15.6 mL/min/kg. Moreover, in series [9], the Vd was found to be 1.96 L/kg. Moreover, the peak level in series [11] (Cmax) was 1230 ng/mL. Also, the bioavailability in series [12] was found to be 118%. In series [13], this compound registered an AUC(0-t) at 24 h of 12.7 µg·h/mL.

Turning to `CCC(/C=C1\OC(=O)NC1=O)(CC)c1ccc(-c2ccc3cccc(F)c3c2)[nH]c1=O`, the half-life in series [3] was 56.9 min; in [4], over 180 min. In addition, the solubility kinetic in series [5] is 32.6 µM (≈ 13.7 µg/mL); in series [6], 13.5 µM (≈ 5.68 µg/mL). Moreover, the highest level in [11] (Cmax) was 58100 ng/mL. The same compound came in with an area under the curve AUC(0-t) at 24 h in [13] of 327 µg·h/mL.

On to `CCn1ncc2c(F)cc(-c3ccc(C(/C=C4\OC(=O)NC4=O)(CC)CC)c(=O)[nH]3)cc21`, for which the half-life in [3] is over 180 min; in [4], over 180 min; in series [10], 588 min. Moreover, the solubility kinetic was 30.8 µM (≈ 13.5 µg/mL) in series [5] and 21.7 µM (≈ 9.51 µg/mL) in series [6]. In series [8], this compound gave a clearance of 0.93 mL/min/kg. Besides, in series [9], the Vd was 0.24 L/kg. In series [11], this compound showed a peak concentration (Cmax) of 8740 ng/mL. In series [12], the bioavailability turned out to be 54.9%. In addition, the fraction unbound in series [14] is 0.0011; in [15] it was 0.0018. In series [13], this compound gave an area under the curve AUC(0-t) at 24 h of 100 µg·h/mL.

Turning to `CC(C)C(/C=C1\OC(=O)NC1=O)c1ccc(-c2ccc3cccc(F)c3c2)[nH]c1=O` (stereo not drawn), the half-life in [3] was over 180 min; in series [4], over 180 min; in series [10], 276 min. The solubility kinetic in series [5] is 28 µM (≈ 11.4 µg/mL); in [6], 8 µM (≈ 3.25 µg/mL). Besides, in series [7], the Papp A→B was determined as 9.9 ×10⁻⁶ cm/s. For the same compound, the clearance in series [8] was found to be 1.06 mL/min/kg. Besides, in series [9], the Vd was 0.23 L/kg. In addition, the maximum concentration (Cmax) in series [11] came to 24600 ng/mL. Also, the bioavailability in series [12] came to 97.7%. Besides, the fraction unbound in series [14] was 0.0008; in [15] it was 0.0001. Further, the Ki in [16] was 1 nM. In series [13], the area under the curve AUC(0-t) at 24 h worked out at 159 µg·h/mL.

Turning to `CC(C)[C@H](C[C@@H]1OC(=O)NC1=O)c1ccc(-c2ccc3cccc(F)c3c2)[nH]c1=O` (relative stereo), the inhibition constant Ki in series [1] is 8 nM. In addition, the IC50 in [2] is 27 nM. Also, the figures for the half-life in series [3] and in series [4] were 124 min and 30.2 min, respectively. Besides, the solubility kinetic in [5] stood at 21.1 µM (≈ 8.62 µg/mL); in series [6] it was 25.1 µM (≈ 10.3 µg/mL). Also, the Papp A→B in [7] was 10.8 ×10⁻⁶ cm/s. In addition, in [11], the peak level (Cmax) was 44100 ng/mL. Besides, the fraction unbound was 0.0032 in series [14] and 0.0021 in series [15]. For the same compound, the AUC(0-t) at 24 h in [13] came to 218 µg·h/mL.

Turning to `CC(C)[C@H](C[C@H]1OC(=O)NC1=O)c1ccc(-c2ccc3cccc(F)c3c2)[nH]c1=O` (relative stereo), in series [1], the inhibition constant (Ki) stood at 6 nM. Also, the IC50 in [2] amounted to 15 nM. In addition, the values for the half-life in series [3] and in [4] were 101 min and 57 min, respectively. For the same compound, the results for the solubility kinetic in series [5] and in series [6] were 35.4 µM (≈ 14.5 µg/mL) and 24.4 µM (≈ 9.97 µg/mL), respectively. Moreover, in series [7], the Papp A→B turned out to be 10.3 ×10⁻⁶ cm/s.

In the case of `CC(C)[C@@H](c1ccc(-c2ccc3cccc(F)c3c2)[nH]c1=O)[C@@H]1OC(=O)NC1=O` (relative stereo), the affinity in [1], expressed as Ki, was 85 nM. In series [2], the IC50 stood at 610 nM. The results for the half-life in series [3] and in series [4] were over 180 min and 76.2 min, respectively. The figures for the solubility kinetic in series [5] and in series [6] were 27.4 µM (≈ 10.8 µg/mL) and 6.9 µM (≈ 2.72 µg/mL), respectively. The Papp A→B in series [7] was 3.15 ×10⁻⁶ cm/s.

Consider `CC(C)[C@@H](c1ccc(-c2ccc3cccc(F)c3c2)[nH]c1=O)[C@H]1OC(=O)NC1=O` (relative stereo), for which, in series [1], affinity was put at a Ki of 27 nM. Also, the IC50 in series [2] turned out to be 92 nM. Moreover, the half-life in [3] is over 180 min; in [4], 116 min. Also, the results for the solubility kinetic in [5] and in [6] were 31.6 µM (≈ 12.5 µg/mL) and 5.4 µM (≈ 2.13 µg/mL), respectively. The apparent permeability from apical to basolateral (Papp A→B) in series [7] came to 9.14 ×10⁻⁶ cm/s.
